Our source for the inhibition and activation values is PubChem BioAssay.

Structures are written as SMILES. This is one part of the list. Calls of active or inactive are those of the source.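 Rule for the calls, unless noted: active = mean inhibition across replicates above the hit cutoff set in the primary screen (cut at about 30% in these data); inactive = the rest.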

A short description of assay [1]: VP16-driven transactivation reporter suppression – cell-based, luminescence, HEK293, counter-screen for COUP-TFII antagonist project (AID 687007; in the data active = inhibition above about 13%). As to conditions: HEK293 Gal4-VP16 luciferase reporter, at 8.5 µM, active compounds read high. Background: A counterscreen serves to expose hits that act by an unwanted route or on another target.
Assay [2] deals with COUP transcription factor 2 (Homo sapiens) (UniProt P24468). Description: retest of COUP-TFII reporter suppressors – cell-based, luciferase reporter, HEK293, triplicate, confirmation (AID 687008;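 active = mean inhibition over three repeats above a set limit taken from the earlier primary screen, cut at about 38% in these data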;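 note: 100% = cells given the luciferase reporter alone without the COUP-TF2 vector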). Conditions: HEK293 NGFI-A luciferase reporter, luminescence; at 8.5 µM; active compounds read high. For orientation: Reporter assays use an easily measured gene product as a stand-in for the process of interest.

The target of assay [3] is Oxysterols receptor LXR-beta (Homo sapiens) (UniProt P55055). The assay is described as follows: nonspecific reporter activation via LXR – cell-based, luminescence, HEK293, H. contortus campaign, counter-screen for hcDAF-12 agonist project, confirmation (AID 743027;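 active = mean percent activation of the reporter above a cutoff set as the average over tested compounds plus their standard deviation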). Conditions: HEK293 Gal4-LXR tk-luc reporter, 24 h, at 6.8 µM, active compounds read high, normalized: DMSO 0%, positive control 100%. The gist of the method:
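Assay system: Gal4-LXR and tk-luc reporter transfected HEK293 cells; Compound: 6.8 µM single dose; Times: one-day compound treatment at 37 °C; Technique: One-Glo luciferase luminescence; Read-out basis: % activation relative to DMSO and positive-control wells; Benchmarks: DMSO low control, positive-control high control; Repeats: three replicates per compound.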

Assay [4] has as its system Nuclear hormone receptor DAF-12 (Haemonchus contortus). The assay is described as follows: hcDAF-12 luciferase reporter activation, retest – cell-based, luminescence, HEK293, lit1-tk-luc, triplicate, confirmation (AID 743032;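 active = mean activation across triplicate tests above the threshold derived from the earlier primary screen, cut at about 5.5% in these data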;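 note: 0% = DMSO only wells and 100% = 3 µM Δ7-dafachronic acid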). Conditions: HEK293 hcDAF-12 lit1-tk-luc reporter, at 6.8 µM, active compounds read high, % of Δ7-dafachronic acid response.
In assay [5] the target is (Lyso)-N-acylphosphatidylethanolamine lipase (Mus musculus) (UniProt Q8VD66). Description: mouse ABHD4 hydrolase blockers, triplicate – biochemical, fluorescence polarization, confirmation (AID 720658). As to conditions: purified mABHD4, FP-Rh probe fluorescence polarization; at 8.92 µM; active compounds read high. In short, it runs like this:
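Test system: wild-type mouse ABHD4. Medium: HEPES-saline buffer with 0.01% Pluronic F-127. Doses: single nominal compound dose 8.92 µM, 0.89% DMSO final. Timing: pre-incubation 45 min, probe exposure 60 min, 25 °C. Technique: FP readout, ex 525 nm, em 598 nm. Control set: S159A mutant ABHD4 plus DMSO as 100%, wild-type plus DMSO 0%.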
For orientation: Fluorescence polarisation rises when a labelled molecule tumbles more slowly, as on binding a larger partner.

Sequence of (Lyso)-N-acylphosphatidylethanolamine lipase (Mus musculus) (Q8VD66 whole entry, looked up): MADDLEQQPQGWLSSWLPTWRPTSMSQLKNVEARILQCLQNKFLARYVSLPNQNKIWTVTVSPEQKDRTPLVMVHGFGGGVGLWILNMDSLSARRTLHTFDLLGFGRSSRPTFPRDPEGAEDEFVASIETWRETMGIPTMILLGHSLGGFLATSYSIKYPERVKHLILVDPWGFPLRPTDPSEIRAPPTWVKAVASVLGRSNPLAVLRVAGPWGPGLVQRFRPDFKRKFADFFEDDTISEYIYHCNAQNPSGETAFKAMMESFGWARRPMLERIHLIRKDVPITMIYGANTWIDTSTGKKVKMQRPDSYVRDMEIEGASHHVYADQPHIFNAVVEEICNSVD
Sequence of Oxysterols receptor LXR-beta (Homo sapiens) (P55055 whole entry, looked up, the tested form may be a part): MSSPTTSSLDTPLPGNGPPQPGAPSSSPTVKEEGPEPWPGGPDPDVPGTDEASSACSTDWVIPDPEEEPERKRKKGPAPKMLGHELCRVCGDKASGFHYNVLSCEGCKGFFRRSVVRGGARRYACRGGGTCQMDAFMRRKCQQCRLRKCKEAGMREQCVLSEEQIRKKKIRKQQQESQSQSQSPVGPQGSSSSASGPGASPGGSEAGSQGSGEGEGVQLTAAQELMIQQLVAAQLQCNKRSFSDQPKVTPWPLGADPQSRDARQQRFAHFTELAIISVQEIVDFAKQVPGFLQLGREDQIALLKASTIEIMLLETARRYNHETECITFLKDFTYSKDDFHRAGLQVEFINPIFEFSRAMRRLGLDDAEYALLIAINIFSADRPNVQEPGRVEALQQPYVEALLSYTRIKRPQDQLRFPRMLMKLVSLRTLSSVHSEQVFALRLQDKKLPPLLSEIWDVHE
Sequence of COUP transcription factor 2 (Homo sapiens) (P24468 whole entry, looked up): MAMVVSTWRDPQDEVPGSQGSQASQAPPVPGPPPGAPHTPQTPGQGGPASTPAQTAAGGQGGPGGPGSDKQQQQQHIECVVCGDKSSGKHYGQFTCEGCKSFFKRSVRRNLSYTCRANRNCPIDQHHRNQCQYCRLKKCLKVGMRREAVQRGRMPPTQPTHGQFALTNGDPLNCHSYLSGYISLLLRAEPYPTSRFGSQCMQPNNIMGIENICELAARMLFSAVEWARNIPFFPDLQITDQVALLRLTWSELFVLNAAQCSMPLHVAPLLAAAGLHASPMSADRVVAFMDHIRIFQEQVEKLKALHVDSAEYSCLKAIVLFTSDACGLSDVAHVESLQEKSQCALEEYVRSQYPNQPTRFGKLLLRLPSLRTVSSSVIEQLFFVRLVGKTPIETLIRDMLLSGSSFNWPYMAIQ

Broadly, the inhibition is the relative decrease from the control value, in per cent. With `COc1cc(/C=C/C(=O)n2cnc3ccccc32)cc(OC)c1OC`, the inhibition is -14.2% (inactive) in assay [1] and 16.1% (inactive) in assay [2]. `Cc1ccc(Nc2nc(CSc3nnc(-c4ccncc4)n3-c3ccccc3C)cs2)cc1`: the values for the inhibition in assay [1] and in assay [2] were -8.65% (inactive) and 11.9% (inactive), respectively.

As to `Clc1ccc(-c2cc(-c3ccccn3)on2)c(Cl)c1`, the activation was 1.95% (inactive) in assay [3] and 12.6% (active) in assay [4].

As for `CCN1C(=O)/C(=C2/Sc3ccccc3N2CCCS(=O)(=O)O)SC1=S`, in assay [5], the inhibition was 24.3% (inactive). Turning to `Cc1ccc(NC(=O)Cc2nc(COC(=O)C(C)NS(=O)(=O)c3ccc(C)cc3)cs2)cc1` (stereo unspecified), the inhibition in assay [5] was 7.11% (inactive). On to `O=C(/C=C/c1cnc2ccccc2n1)NC1CCCCCC1`, for which the activation in assay [3] is 0.79% (inactive); in assay [4] it was 4.58% (inactive). `COc1cc(C(=O)Nn2c(O)c(C3=c4ccccc4=NC3=O)sc2=S)ccc1O`: in assay [5], the inhibition was 77.4% (active).

In the case of `NC(N)=N/N=C/c1ccc(OCc2ccc(Cl)cc2Cl)cc1`, the inhibition in assay [5] is 46.2% (active).

Take `OC(COc1ccc2ccccc2c1)CN1CCOCC1` (stereo unspecified): the activation is 0.33% (inactive) in assay [3] and 8.99% (active) in assay [4]. `CCCCCCSc1ccc(-c2nc3ccc(Cl)cn3c2NCc2ccccc2)cc1`: in assay [5], the inhibition is 5.45% (inactive). In the case of `O=C(O)c1ccccc1/C=N/Nc1ccc(S(=O)(=O)Nc2ccc(Cl)cc2)cc1[N+](=O)[O-]`, the inhibition in assay [5] was 50.4% (active). Consider `CC(C)(C)C(=O)OCc1nc(-c2ccc(O)c(O)c2)cs1`, for which the inhibition in assay [5] is 28.1% (inactive). In the case of `COc1ccc(Br)cc1/C=N/Nc1ccc(S(=O)(=O)Nc2ccccc2C(=O)O)cc1[N+](=O)[O-]`, the inhibition in assay [5] was 20.7% (inactive). Turning to `NNc1nc2c(Cl)cccc2s1`, the inhibition in assay [5] was 24% (inactive). The activation in assay [3] was -0.01% (inactive); in assay [4] it was 1.23% (inactive).
